Reference: ChEMBL document CHEMBL4312029, “Structure-activity relationship studies and in vitro and in vivo anticancer activity of novel 3-aroyl-1,4-diarylpyrroles against solid tumors and hematological malignancies” (Eur J Med Chem, 2020)
The source made the active and inactive calls. The calls are words filed in the database; no cut-off is given here.

Tests used:
[1] = biological target: Tubulin; assay: Inhibition of tubulin polymerization (unknown origin) incubated for 15 mins followed by GTP addition and measured for 20 mins by spectrophotometry; format: protein-complex assay, Homo sapiens
Summary of the method: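 Tubulin assembly assay with tubulin at 10 µM. IC50 for inhibition of polymerization; run in duplicate or triplicate.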

[2] = system: MCF7; assay: Cytotoxicity against human MCF7 cells assessed as reduction in cell growth incubated for 96 hrs by MTT assay; format: functional, cell-based; conditions: MCF7, 96 h
Summary of the method: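 Growth inhibition of human breast carcinoma cells, reported as IC50; run in duplicate or triplicate.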

[3] = biological target: Tubulin (Homo sapiens) (UniProt P68371+Q9H4B7+P0DPH7+P68366+Q13509+Q71U36+P04350+Q3ZCM7+P07437+P68363+Q9BQE3+Q6PEY2+Q13885+Q9BVA1+Q9BUF5); assay: Inhibition of [3H]colchicine binding to tubulin (unknown origin) at 5 uM incubated for 10 mins by DEAE-cellulose filter method relative to control; format: protein-complex assay
[4] = system: KU812 cell line; assay: Cytotoxicity against human KU812 cells expressing IM- sensitive wild type Bcr/Abl assessed as reduction in cell viability incubated for 48 hrs by MTT assay; format: functional, cell-based; conditions: KU812, 48 h
[5] = Cytotoxicity against human LAMA84-s cells expressing IM-sensitive wild type Bcr/Abl assessed as reduction in cell viability incubated for 48 hrs by MTT assay; format: functional, cell-based
[6] = Cytotoxicity against IM resistant human LAMA84-r cells assessed as reduction in cell viability incubated for 48 hrs by MTT assay; format: functional, cell-based
[7] = system: KBM5; assay: Cytotoxicity against human KBM5 cells expressing IM- sensitive wild type Bcr/Abl assessed as reduction in cell viability incubated for 48 hrs by MTT assay; format: functional, cell-based; conditions: KBM5, 48 h
[8] = system: KBM5; assay: Cytotoxicity against human KBM5 cells expressing IM-resistant Bcr/Abl T315I mutant assessed as reduction in cell viability incubated for 48 hrs by MTT assay; format: functional, cell-based; conditions: KBM5, 48 h
[9] = (§1) Cytotoxicity against human U343MG cells assessed as reduction in cell viability incubated for 72 hrs by MTS assay; format: functional, cell-based; conditions: U-343MG
Summary of the method: (§2)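 Increasing concentrations applied to glioblastoma and neuroblastoma lines to give dose-response viability curves; cytotoxic IC50 from triplicate experiments. Incubation 48 h, except U343MG at 72 h.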

[10] = organism: Homo sapiens; assay: as §1; format: functional, cell-based; summary of the method: as §2
[11] = system: U-87 MG; assay: Cytotoxicity against human U87MG cells assessed as reduction in cell viability incubated for 48 hrs by MTS assay; format: functional, cell-based, U-87MG ATCC; summary of the method: as §2
[12] = system: T98G; assay: Cytotoxicity against human T98G cells assessed as reduction in cell viability incubated for 48 hrs by MTS assay; format: functional, cell-based; summary of the method: as §2
[13] = Cytotoxicity against human SK-N-BE cells assessed as reduction in cell viability incubated for 48 hrs by MTT assay; format: functional, cell-based; summary of the method: as §2
[14] = Cytotoxicity against human SK-N-BE(2)C cells assessed as reduction in cell viability incubated for 48 hrs by MTT assay; format: functional, cell-based; summary of the method: as §2
[15] = system: HCT-116; assay: Cytotoxicity against human HCT116 cells assessed as reduction in cell viability incubated for 48 hrs by MTT assay; format: functional, cell-based
[16] = system: HT-29; assay: Cytotoxicity against human HT-29 cells assessed as reduction in cell viability incubated for 48 hrs by MTT assay; format: functional, cell-based
[17] = system: SW480; assay: Cytotoxicity against human SW480 cells assessed as reduction in cell viability incubated for 48 hrs by MTT assay; format: functional, cell-based
[18] = system: SW-620; assay: Cytotoxicity against human SW620 cells assessed as reduction in cell viability incubated for 48 hrs by MTT assay; format: functional, cell-based
[19] = system: T-24; assay: Cytotoxicity against human T24 cells assessed as reduction in cell viability incubated for 48 hrs by MTT assay; format: functional, cell-based; conditions: T-24, 48 h
[20] = system: T-24; assay: Antitumor activity against human T24 cells xenografted in BALB/c nu/nu mouse assessed as reduction in tumor volume at 20 mg/kg, ip administered every 2 days for 40 days and measured on day 40; format: functional, organism-based
Summary of the method: (§3)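 T24 or ES-2 cells injected on the backs of nude mice; saline-treated control group. Mice euthanized on Day 40, tumors excised, and tumor volume and weight measured.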

[21] = system: T-24; assay: Antitumor activity against human T24 cells xenografted in BALB/c nu/nu mouse assessed as reduction in tumor weight at 20 mg/kg, ip administered every 2 days for 40 days and measured on day 40; format: functional, organism-based; summary of the method: as §3
[22] = system: Homo sapiens; assay: Antitumor activity against human ES2 cells xenografted in BALB/c nu/nu mouse assessed as reduction in tumor volume at 20 mg/kg, ip administered every 2 days for 40 days and measured on day 40; format: functional, organism-based; summary of the method: as §3
[23] = system: Homo sapiens; assay: Antitumor activity against human ES2 cells xenografted in BALB/c nu/nu mouse assessed as reduction in tumor weight at 20 mg/kg, ip administered every 2 days for 40 days and measured on day 40; format: functional, organism-based; summary of the method: as §3
[24] = system: T-24; assay: Antitumor activity against human T24 cells xenografted in BALB/c nu/nu mouse assessed as reduction in Ki67 expression in tumor tissue at 20 mg/kg, […] days for 40 days and measured on day 40 by immunofluorescence analysis; format: functional, organism-based
Summary of the method: (§4)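 Nude mice bearing back tumors from injected T24 or ES-2 cells, treated versus saline controls. Tumors collected on Day 40 and marker expression in tumor tissue assessed by immunofluorescence staining.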

[25] = system: T-24; assay: Antitumor activity against human T24 cells xenografted in BALB/c nu/nu mouse assessed as reduction in CD31 expression in tumor tissue at 20 mg/kg, ip administered every 2 days for 40 days and measured on day 40 by immunofluorescence analysis; format: functional, organism-based; summary of the method: as §4
[26] = system: T-24; assay: Antitumor activity against human T24 cells xenografted in BALB/c nu/nu mouse assessed as reduction in Bcl2 expression in tumor tissue at 20 mg/kg, ip administered every 2 days for 40 days and measured on day 40 by immunofluorescence analysis; format: functional, organism-based; summary of the method: as §4
[27] = system: T-24; assay: Antitumor activity against human T24 cells xenografted in BALB/c nu/nu mouse assessed as increase in caspase 9 expression in tumor tissue at 20 mg/kg, ip administered every 2 days for 40 days and measured on day 40 by immunofluorescence analysis; format: functional, organism-based; summary of the method: as §4
[28] = system: T-24; assay: Antitumor activity against human T24 cells xenografted in BALB/c nu/nu mouse assessed as increase in caspase 3 expression in tumor tissue at 20 mg/kg, ip administered every 2 days for 40 days and measured on day 40 by immunofluorescence analysis; format: functional, organism-based; summary of the method: as §4
[29] = system: T-24; assay: Antitumor activity against human T24 cells xenografted in BALB/c nu/numouse assessed as increase in Bax expression in tumor tissue at 20 mg/kg, ip administered every 2 days for 40 days and measured on day 40 by immunofluorescence analysis; format: functional, organism-based; summary of the method: as §4
[30] = system: Homo sapiens; assay: Antitumor activity against human ES2 cells xenografted in BALB/c nu/nu mouse assessed as reduction in Ki67 expression in tumor tissue at 20 mg/kg, ip administered every 2 days for 40 days and measured on day 40 by immunofluorescence analysis; format: functional, organism-based; summary of the method: as §4
[31] = system: Homo sapiens; assay: Antitumor activity against human ES2 cells xenografted in BALB/c nu/nu mouse assessed as reduction in CD31 expression in tumor tissue at 20 mg/kg, ip administered every 2 days for 40 days and measured on day 40 by immunofluorescence analysis; format: functional, organism-based; summary of the method: as §4
[32] = system: Homo sapiens; assay: Antitumor activity against human ES2 cells xenografted in BALB/c nu/nu mouse assessed as reduction in Bcl2 expression in tumor tissue at 20 mg/kg, ip administered every 2 days for 40 days and measured on day 40 by immunofluorescence analysis; format: functional, organism-based; summary of the method: as §4
[33] = system: Homo sapiens; assay: Antitumor activity against human ES2 cells xenografted in BALB/c nu/nu mouse assessed as increase in caspase 9 expression in tumor tissue at 20 mg/kg, ip administered every 2 days for 40 days and measured on day 40 by immunofluorescence analysis; format: functional, organism-based; summary of the method: as §4
[34] = system: Homo sapiens; assay: Antitumor activity against human ES2 cells xenografted in BALB/c nu/nu mouse assessed as increase in caspase 3 expression in tumor tissue at 20 mg/kg, ip administered every 2 days for 40 days and measured on day 40 by immunofluorescence analysis; format: functional, organism-based; summary of the method: as §4
[35] = system: Homo sapiens; assay: Antitumor activity against human ES2 cells xenografted in BALB/c nu/nu mouse assessed as increase in Bax expression in tumor tissue at 20 mg/kg, ip administered every 2 days for 40 days and measured on day 40 by immunofluorescence analysis; format: functional, organism-based; summary of the method: as §4
[36] = system: PBMC; assay: Cytotoxicity against human PBMC assessed as cell viability by MTT assay; format: cell-based

`COc1cc(C(=O)c2cn(-c3cccc(N)c3)cc2-c2ccc(N)cc2)cc(OC)c1OC` showed an IC50 [1] of 470 nM, an IC50 [2] of 14 nM and an inhibition [3] of 92%. The IC50 [4] was 8 nM, the IC50 [5] was 10 nM and the IC50 [6] was 12 nM. It also gave an IC50 [7] of 14 nM, an IC50 [8] of 16 nM and an Emax [9] of 36.3%. For the same molecule, the IC50 [9] was 11.9 to 12 nM, the inhibition [10] was “Dose-dependent effect” and the Emax [11] was 32%. The IC50 [11] was 30.9 to 31 nM, the inhibition ([11]; U-87MG ATCC) was “Dose-dependent effect” and the Emax [12] was 41.3%. For the same molecule, the IC50 [12] was 36.6 to 37 nM, the inhibition [12] was “Dose-dependent effect” and the IC50 [13] was 221 nM. For the same molecule, the IC50 [14] was 56 nM, the inhibition [15] was “Dose-dependent effect” and the IC50 ([15]; HCT-116, 48 h) was 27 nM. The inhibition [16] was “Dose-dependent effect”, the IC50 ([16]; HT-29, 48 h) was 51 nM and the inhibition [17] was “Dose-dependent effect”. The IC50 ([17]; SW480, 48 h) was 48 nM, the inhibition [18] was “Dose-dependent effect” and the IC50 ([18]; SW-620, 48 h) was 28 nM. For the same molecule, the IC50 [19] was 12 nM, the inhibition [20] was “Active” and the inhibition [21] was “Active”. For the same molecule, the inhibition [22] was “Active”, the inhibition [23] was “Active” and the inhibition [24] was “Active”. For the same molecule, the inhibition [25] was “Active”, the inhibition [26] was “Active” and the Activity [27] was “Active”. For the same molecule, the Activity [28] was “Active”, the Activity [29] was “Active” and the inhibition [30] was “Active”. For the same molecule, the inhibition [31] was “Active”, the inhibition [32] was “Active” and the Activity [33] was “Active”. For the same molecule, the Activity [34] was “Active”, the Activity [35] was “Active” and the Activity [36] was “Non-Toxic”.
